# Data published in ChEMBL document CHEMBL3272274, “Optical resolution of (+/-)-2,5-dimethyl-2'-hydroxy-9alpha- and -9beta-propyl-6,7-benzomorphans and their pharmacological properties” (J Med Chem, 1976).
# The source made the active and inactive calls. The rule behind the calls is not given here.
# Assays:
# [1] = system: Rhesus monkey; test: Toxicity in monkey assessed as myoclonic jerks at 6 mg/kg, sc; type: organism-based, Macaca mulatta; parameters: dose 6 mg/kg, route subcutaneous; settings: in vivo
# [2] = system: Mus musculus; test: Analgesic activity in sc dosed mouse by Nilsen assay; type: functional
# [3] = system: Mus musculus; test: Analgesic activity in sc dosed mouse by Eddy hot-plate assay; type: functional
# [4] = system: Rhesus monkey; test: Physical dependence capacity in monkey assessed as single dose suppression of morphine withdrawal syndrome at 0.5 to 16 mg/kg; type: ADME, organism-based, Macaca mulatta; parameters: dose 0.5-16 mg/kg; settings: in vivo
# [5] = system: Rhesus monkey; test: Toxicity in monkey assessed as increase spontaneous movement at 10 mg/kg for 1 to 2 hrs; type: organism-based, Macaca mulatta; parameters: dose 10 mg/kg; settings: in vivo
# [6] = system: Rhesus monkey; test: Physical dependence capacity in monkey assessed as precipitation of morphine-induced abstinence at 10 mg/kg; type: ADME, organism-based, Macaca mulatta; parameters: dose 10 mg/kg; settings: in vivo
# [7] = system: Rhesus monkey; test: Toxicity in monkey at 0.5 to 16 mg/kg; type: organism-based, Macaca mulatta; parameters: dose 0.5-16 mg/kg; settings: in vivo
# [8] = system: Rhesus monkey; test: Toxicity in monkey assessed as piloerection at 10 mg/kg for 1 to 2 hrs; type: organism-based, Macaca mulatta; parameters: dose 10 mg/kg; settings: in vivo
# [9] = system: Rhesus monkey; test: Physical dependence capacity in monkey assessed as single dose suppression of morphine withdrawal syndrome at 5 to 10 mg/kg; type: ADME, organism-based, Macaca mulatta; parameters: dose 5-10 mg/kg; settings: in vivo
# [10] = system: Rhesus monkey; test: Toxicity in monkey assessed as pupil dilation at 10 mg/kg for 1 to 2 hrs; type: organism-based, Macaca mulatta; parameters: dose 10 mg/kg; settings: in vivo
# [11] = system: Mus musculus; test: Toxicity in mouse at 20 to 40 mg/kg, sc; type: organism-based; parameters: dose 20-40 mg/kg, route subcutaneous; settings: in vivo
# [12] = system: Rhesus monkey; test: Toxicity in monkey assessed as restlessness at 10 mg/kg for 1 to 2 hrs; type: organism-based, Macaca mulatta; parameters: dose 10 mg/kg; settings: in vivo
# [13] = system: Rhesus monkey; test: Physical dependence capacity in monkey assessed as precipitation of morphine-induced abstinence at 0.5 to 16 mg/kg; type: ADME, organism-based, Macaca mulatta; parameters: dose 0.5-16 mg/kg; settings: in vivo
# [14] = system: Rhesus monkey; test: Toxicity in monkey assessed as irritable behavior at 10 mg/kg for 1 to 2 hrs; type: organism-based, Macaca mulatta; parameters: dose 10 mg/kg; settings: in vivo
# [15] = system: Rhesus monkey; test: Toxicity in monkey assessed as tremors at 10 mg/kg for 1 to 2 hrs; type: organism-based, Macaca mulatta; parameters: dose 10 mg/kg; settings: in vivo
# [16] = system: Rhesus monkey; test: Toxicity in monkey assessed as apprehensive behavior at 10 mg/kg for 1 to 2 hrs; type: organism-based, Macaca mulatta; parameters: dose 10 mg/kg; settings: in vivo
# [17] = system: Rhesus monkey; test: Physical dependence capacity in monkey assessed as precipitation of morphine withdrawal syndrome at 5 to 10 mg/kg; type: ADME, organism-based, Macaca mulatta; parameters: dose 5-10 mg/kg; settings: in vivo
# [18] = system: Rhesus monkey; test: Toxicity in monkey assessed as muscle rigidity at 10 mg/kg for 1 to 2 hrs; type: organism-based, Macaca mulatta, Muscle tissue; parameters: dose 10 mg/kg; settings: in vivo
# [19] = system: Rhesus monkey; test: Toxicity in monkey at 16 mg/kg; type: organism-based, Macaca mulatta; parameters: dose 16 mg/kg; settings: in vivo
# [20] = system: Rhesus monkey; test: Physical dependence capacity in monkey assessed as precipitation of morphine withdrawal syndrome at 0.5 to 16 mg/kg; type: ADME, organism-based, Macaca mulatta; parameters: dose 0.5-16 mg/kg; settings: in vivo
# [21] = system: Mus musculus; test: Toxicity in mouse at 16 mg/kg, sc; type: organism-based; parameters: dose 16 mg/kg, route subcutaneous; settings: in vivo
# [22] = system: Mus musculus; test: Analgesic activity in po dosed mouse by Nilsen assay; type: functional
# How it was run: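 Mouse analgesia by the Nilsen test with oral dosing. The ED50 is reported in mg/kg with confidence limits in parentheses.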
# [23] = system: Mus musculus; test: Analgesic activity mouse at 20 to 40 mg/kg, sc by Eddy hot-plate assay; type: functional, organism-based
# How it was run: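 Mouse analgesia by the Eddy hot-plate assay with subcutaneous injection. The ED50 is expressed with 95% SE limits.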
# [24] = system: Rhesus monkey; test: Toxicity in monkey assessed as depression at 1 to 16 mg/kg for 24 hrs; type: organism-based, Macaca mulatta; parameters: dose 1-16 mg/kg; settings: in vivo
# [25] = system: Rhesus monkey; test: Physical dependence capacity in monkey assessed as single dose suppression of morphine withdrawal syndrome at 2.5 to 10 mg/kg; type: ADME, organism-based, Macaca mulatta; parameters: dose 2.5-10 mg/kg; settings: in vivo
# [26] = system: Rhesus monkey; test: Physical dependence capacity in monkey assessed as single dose suppression of morphine withdrawal syndrome at 1 to 16 mg/kg; type: ADME, organism-based, Macaca mulatta; parameters: dose 1-16 mg/kg; settings: in vivo
# [27] = system: Rhesus monkey; test: Toxicity in monkey assessed as vomiting at 1 to 4 mg/kg for 24 hrs; type: organism-based, Macaca mulatta; parameters: dose 1-4 mg/kg; settings: in vivo
# [28] = system: Mus musculus; test: Toxicity in mouse at 50 mg/kg, sc; type: organism-based; parameters: dose 50 mg/kg, route subcutaneous; settings: in vivo
# [29] = system: Rhesus monkey; test: Toxicity in monkey assessed as severe retching at 1 to 4 mg/kg for 24 hrs; type: organism-based, Macaca mulatta; parameters: dose 1-4 mg/kg; settings: in vivo
# [30] = system: Rhesus monkey; test: Toxicity in monkey assessed as gazing behavior at 10 mg/kg; type: organism-based, Macaca mulatta; parameters: dose 10 mg/kg; settings: in vivo
# [31] = system: Rhesus monkey; test: Toxicity in monkey assessed as head tremor at 10 mg/kg; type: organism-based, Macaca mulatta; parameters: dose 10 mg/kg; settings: in vivo
# [32] = Mus musculus, sc, read-out: ED50
structure (smiles),measurement,setting,value
CCC[C@H]1[C@H]2Cc3ccc(O)cc3[C@]1(C)CCN2C [listing 1 of 2 here],Activity,[1],Toxic
same,ED50,[2]; [32],1.8 mg/kg
same,ED50,[3]; [32],1.61 mg/kg
CCC[C@H]1[C@H]2Cc3ccc(O)cc3[C@]1(C)CCN2C.O=C(O)C(O)c1ccccc1,Activity,[4],Non-toxic
same,Activity,[5],Toxic
same,Activity,[6],Non-toxic
same,Activity,[7],Non-toxic
same,Activity,[8],Toxic
same,Activity,[9],Non-toxic
same,Activity,[10],Toxic
same,Activity,[11],Toxic
same,Activity,[12],Toxic
same,ED50,[2]; [32],1.2 mg/kg
same,Activity,[13],Non-toxic
same,Activity,[14],Toxic
same,Activity,[15],Toxic
same,Activity,[16],Toxic
same,ED50,[3]; [32],1.1 mg/kg
same,Activity,[17],Non-toxic
same,Activity,[18],Toxic
CN1CC[C@]23c4c5ccc(O)c4O[C@H]2[C@@H](O)C=C[C@H]3[C@H]1C5.Cl [MORPHINE HYDROCHLORIDE],ED50,[2]; [32],0.8 mg/kg
same,ED50,[3]; [32],1.2 mg/kg
CCC[C@@H]1[C@H]2Cc3ccc(O)cc3[C@]1(C)CCN2C.Cl (racemic),Activity,[19],Non-toxic
same,ED50,[2]; [32],0.35 mg/kg
same,Activity,[20],Non-toxic
same,Activity,[21],Non-toxic
same,ED50,[3],0.64 mg/kg
C=CCN1CC[C@]23c4c5ccc(O)c4O[C@H]2[C@@H](O)C=C[C@H]3[C@H]1C5.Cl [NALORPHINE HYDROCHLORIDE],ED50,[2]; [32],4.8 mg/kg
same,ED50,[3]; [32],36.4 mg/kg
COc1ccc2c3c1O[C@H]1[C@@H](O)C=C[C@H]4[C@@H](C2)N(C)CC[C@@]341 [CODEINE],ED50,[22],21.4 mg/kg
COc1ccc2c3c1O[C@H]1C(=O)CC[C@@]4(O)[C@@H](C2)N(C)CC[C@]314 [OXYCODONE],ED50,[22],1.3 mg/kg
CCC[C@H]1[C@H]2Cc3ccc(O)cc3[C@]1(C)CCN2C [listing 2 of 2 here],Activity,[23],inactive
CCC[C@@H]1[C@H]2Cc3ccc(O)cc3[C@]1(C)CCN2C.Cl,Activity,[24],Toxic
same,ED50,[22],7.26 mg/kg
same,Activity,[25],Non-toxic
same,Activity,[26],Toxic
same,Activity,[27],Toxic
same,Activity,[28],Toxic
same,Activity,[29],Toxic
same,ED50,[2],0.35 mg/kg
same,Activity,[30],Toxic
same,Activity,[31],Toxic
same,ED50,[3],0.3 mg/kg
